“And” between values parts separate entries of the source, which are not always exact repeats. Identical values can stand only once.
How the values were obtained:
U2OS = assay: Multiplex assay against U2OS; type: toxicity, cell-based; conditions: human
How it was run: (§1)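 Cells were classed with CellPathfinder machine-learning gating, first as Hoechst high-intensity objects or normal cells, then (normal cells) as healthy, pyknosed or fragmented nuclei, and finally (pyknosed cells) as mitotic or apoptotic. Staining of live cells at seeding used Hoechst33342, BioTracker Green Microtubule Cytoskeleton Dye, MitoTracker Red and Annexin V Alexa Fluor 680, with imaging on a CQ1 microscope at 37°C and 5% CO2 after compound addition. Tubulin, mitochondrial-mass and membrane-permeability phenotypes are per cents of healthy-nucleus cells.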

HEK-293T = assay: Multiplex assay against HEK293T; type: toxicity, cell-based; conditions: human; how it was run: as §1
[1] = 12 h, 1 µM, compound concentration 1 uM
[2] = 12 h, 10 µM, compound concentration 10 uM
[3] = 24 h, 1 µM, compound concentration 1 uM
[4] = 24 h, 10 µM, compound concentration 10 uM
[5] = 48 h, 1 µM, compound concentration 1 uM
[6] = 48 h, 10 µM, compound concentration 10 uM

Cc1noc(C)c1-c1cnc2c(-c3ccc(C(=O)O)cc3)cn([C@@H](C)c3ccccn3)c2c1 [PLX-51107]
Population Apoptotic (%) (U2OS; [1]): 28.33% and 48.15% | Population Fragmented Nuclei (%) (U2OS; [1]): 2.1% and 1.04% | Population Healthy Nuclei (%) (U2OS; [1]): 85.32% and 84.97% | Population Hoechst High Intensity Objects (%) (U2OS; [1]): 0% | Population Membrane Permeable-Phenotype (%) (U2OS; [1]): 0.25% and 4.88% | Population Mitochondria Different-Phenotype (%) (U2OS; [1]): 0% and 5.49% | Population Mitotic Cells (%) (U2OS; [1]): 71.67% and 51.85% | Population Normal (%) (U2OS; [1]): 100% | Population Pyknosed Nuclei (%) (U2OS; [1]): 12.58% and 13.99% | Population Tubulin-Different-Phenotype (%) (U2OS; [1]): 0.74% and 3.05% | Total Cell Count (U2OS; [1]): 477 and 193 | Population Apoptotic (%) (U2OS; [2]): 30.77% and 33.33% | Population Fragmented Nuclei (%) (U2OS; [2]): 2.92% and 1.9% | Population Healthy Nuclei (%) (U2OS; [2]): 82.47% and 82.91% | Population Hoechst High Intensity Objects (%) (U2OS; [2]): 0% | Population Membrane Permeable-Phenotype (%) (U2OS; [2]): 1.36% and 3.05% | Population Mitochondria Different-Phenotype (%) (U2OS; [2]): 0.27% and 7.63% | Population Mitotic Cells (%) (U2OS; [2]): 69.23% and 66.67% | Population Normal (%) (U2OS; [2]): 100% | Population Pyknosed Nuclei (%) (U2OS; [2]): 14.61% and 15.19% | Population Tubulin-Different-Phenotype (%) (U2OS; [2]): 1.36% and 1.53% | Total Cell Count (U2OS; [2]): 445 and 158 | Population Apoptotic (%) (U2OS; [3]): 32.76% and 59.26% | Population Fragmented Nuclei (%) (U2OS; [3]): 3.22% and 5.11% | Population Healthy Nuclei (%) (U2OS; [3]): 87.88% and 85.04% | Population Hoechst High Intensity Objects (%) (U2OS; [3]): 0% | Population Membrane Permeable-Phenotype (%) (U2OS; [3]): 0.52% and 4.29% | Population Mitochondria Different-Phenotype (%) (U2OS; [3]): 0.35% and 3.86% | Population Mitotic Cells (%) (U2OS; [3]): 67.24% and 40.74% | Population Normal (%) (U2OS; [3]): 100% | Population Pyknosed Nuclei (%) (U2OS; [3]): 8.9% and 9.85% | Population Tubulin-Different-Phenotype (%) (U2OS; [3]): 0.52% and 2.15% | Total Cell Count (U2OS; [3]): 652 and 274 | Population Apoptotic (%) (U2OS; [4]): 43.37% and 43.48% | Population Fragmented Nuclei (%) (U2OS; [4]): 5.51% and 6.04% | Population Healthy Nuclei (%) (U2OS; [4]): 79.23% and 81.32% | Population Hoechst High Intensity Objects (%) (U2OS; [4]): 0% | Population Membrane Permeable-Phenotype (%) (U2OS; [4]): 0.93% and 2.7% | Population Mitochondria Different-Phenotype (%) (U2OS; [4]): 0% and 4.73% | Population Mitotic Cells (%) (U2OS; [4]): 56.63% and 56.52% | Population Normal (%) (U2OS; [4]): 100% | Population Pyknosed Nuclei (%) (U2OS; [4]): 15.26% and 12.64% | Population Tubulin-Different-Phenotype (%) (U2OS; [4]): 0.46% and 0.68% | Total Cell Count (U2OS; [4]): 544 and 182 | Population Apoptotic (%) (U2OS; [5]): 51.49% and 72.73% | Population Fragmented Nuclei (%) (U2OS; [5]): 10.29% and 4.03% | Population Healthy Nuclei (%) (U2OS; [5]): 80.83% and 86.62% | Population Hoechst High Intensity Objects (%) (U2OS; [5]): 0% | Population Membrane Permeable-Phenotype (%) (U2OS; [5]): 0.44% and 2.21% | Population Mitochondria Different-Phenotype (%) (U2OS; [5]): 0.11% and 1.47% | Population Mitotic Cells (%) (U2OS; [5]): 48.51% and 27.27% | Population Normal (%) (U2OS; [5]): 100% | Population Pyknosed Nuclei (%) (U2OS; [5]): 8.88% and 9.34% | Population Tubulin-Different-Phenotype (%) (U2OS; [5]): 0.44% and 1.47% | Total Cell Count (U2OS; [5]): 1137 and 471 | Population Apoptotic (%) (U2OS; [6]): 58.54% and 60.87% | Population Fragmented Nuclei (%) (U2OS; [6]): 17.75% and 9.91% | Population Healthy Nuclei (%) (U2OS; [6]): 65.96% and 70.26% | Population Hoechst High Intensity Objects (%) (U2OS; [6]): 0% | Population Membrane Permeable-Phenotype (%) (U2OS; [6]): 0.6% and 1.84% | Population Mitochondria Different-Phenotype (%) (U2OS; [6]): 0% and 2.45% | Population Mitotic Cells (%) (U2OS; [6]): 41.46% and 39.13% | Population Normal (%) (U2OS; [6]): 100% | Population Pyknosed Nuclei (%) (U2OS; [6]): 16.29% and 19.83% | Population Tubulin-Different-Phenotype (%) (U2OS; [6]): 1.2% and 0.61% | Population Apoptotic (%) (HEK-293T; [1]): 5.67% and 10.17% | Population Fragmented Nuclei (%) (HEK-293T; [1]): 1.66% and 3.31% | Population Hoechst High Intensity Objects (%) (HEK-293T; [1]): 0% | Population Membrane Permeable-Phenotype (%) (HEK-293T; [1]): 0% and 7.14% | Population Mitotic Cells (%) (HEK-293T; [1]): 94.33% and 89.83% | Population Normal (%) (HEK-293T; [1]): 100% | Population Pyknosed Nuclei (%) (HEK-293T; [1]): 40.33% and 78.15% | Population Tubulin-Different-Phenotype (%) (HEK-293T; [1]): 2.51% and 7.14% | Population Apoptotic (%) (HEK-293T; [2]): 13.75% and 7.84% | Population Healthy Nuclei (%) (HEK-293T; [2]): 45.95% and 25.98% | Population Hoechst High Intensity Objects (%) (HEK-293T; [2]): 0% | Population Membrane Permeable-Phenotype (%) (HEK-293T; [2]): 0% | Population Mitotic Cells (%) (HEK-293T; [2]): 86.25% and 92.16% | Population Normal (%) (HEK-293T; [2]): 100% | Population Pyknosed Nuclei (%) (HEK-293T; [2]): 51.78% and 54.45% | Population Tubulin-Different-Phenotype (%) (HEK-293T; [2]): 4.23% and 5.48% | Total Cell Count (HEK-293T; [2]): 309 and 281 | Population Apoptotic (%) (HEK-293T; [3]): 9.2% and 11.02% | Population Fragmented Nuclei (%) (HEK-293T; [3]): 1.19% and 0.87% | Population Healthy Nuclei (%) (HEK-293T; [3]): 75.73% and 43.91% | Population Hoechst High Intensity Objects (%) (HEK-293T; [3]): 0% | Population Membrane Permeable-Phenotype (%) (HEK-293T; [3]): 0% | Population Mitochondria Different-Phenotype (%) (HEK-293T; [3]): 7.18% and 2.97% | Population Mitotic Cells (%) (HEK-293T; [3]): 90.8% and 88.98% | Population Normal (%) (HEK-293T; [3]): 100% | Population Pyknosed Nuclei (%) (HEK-293T; [3]): 23.08% and 55.22%
